Measured values as given in ChEMBL document CHEMBL1158566, “The bisnaphthalimides as new active lead compounds against Plasmodium falciparum” (Bioorg Med Chem, 2010).
Calls of active or inactive are those of the source. The rule behind the calls is not given here.

Tests used:
[1] = system: Plasmodium falciparum; experiment: Antiplasmodial activity against chloroquine-sensitive Plasmodium falciparum 3D7 assessed as parasite-specific LDH release after 72 hrs by Malstat assay; assay type: functional, organism-based; conditions: 3D7, 72 h
In short: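 Synchronized 3D7 ring stages seeded at 1% parasitemia with compound (in H2O or DMSO) across 10 pM–100 µM. DMSO 0.5% served as negative control. Cultured 72 h in triplicate, then viability read as Plasmodium lactate dehydrogenase activity (Malstat). Each compound run two to four times. IC50 and standard deviation calculated.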

[2] = Cytotoxicity against mouse J774.1 cells after 48 hrs by alamar blue satining; assay type: cell-based; conditions: J774.1, 48 h
In short: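 J774.1 macrophages at 1×10^5 cells/mL in phenol-red-free RPMI (10% FCS, 2 mM glutamine, 10 mM Hepes pH 7.2, 50 µM 2-mercaptoethanol, antibiotics) with increasing compound concentrations, 24 h at 37 °C, 5% CO2. AlamarBlue added to 10%, further 24 and 48 h incubation. Absorbance read at 540 nm against 630 nm reference. Final DMSO ≤1%, duplicates.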

[3] = system: Plasmodium falciparum; experiment: Antiplasmodial activity against chloroquine-resistant Plasmodium falciparum Dd2 assessed as parasite-specific LDH release after 72 hrs by Malstat assay; assay type: functional, organism-based; conditions: Dd2, 72 h
In short: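 P. falciparum asexual blood stages: synchronized ring-stage cultures at 1% parasitemia, exposed to compounds (in water or DMSO) over 10 pM–100 µM for 72 h in triplicate. 0.5% DMSO served as negative control. Viability was read as parasite lactate dehydrogenase activity (Malstat). Each compound was run two to four times, and IC50 with standard deviation was calculated.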

[4] = system: Plasmodium falciparum; experiment: Antiplasmodial activity against blood stage forms of chloroquine-sensitive Plasmodium falciparum 3D7 assessed as dysfunctional intracellular membrane biosynthesis at IC50 after 72 hrs by electron microscopy; assay type: functional, organism-based
In short: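 Blood-stage P. falciparum cultured in vitro, exposed 72 h to compound or to 0.5 vol % DMSO control. Fixed in 1% glutaraldehyde/4% paraformaldehyde in PBS, post-fixed in 1% OsO4/1.5% K3[Fe(CN)6], uranyl acetate stained, ethanol-dehydrated and Epon-embedded. Ultrathin sections post-stained with 1% uranyl acetate and examined by transmission EM for intracellular membrane whirls.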

SMILES	IC50 [1]	IC50 [2]	IC50 [3]	Activity [4]
CC(C)(CN1C(=O)c2cccc3c(N)ccc(c23)C1=O)C[N+](C)(C)CCCCCC[N+](C)(C)CC(C)(C)CN1C(=O)c2cccc3c(N)ccc(c23)C1=O	6.76 µM	> 100 µM	7.39 µM	–
C[N+](C)(C)CCCCCC[N+](C)(C)C [HEXAMETHONIUM BROMIDE]	> 100 µM	> 100 µM	–	–
CC(C)(CN1C(=O)c2cccc3cc(N)cc(c23)C1=O)C[N+](C)(C)CCCCCC[N+](C)(C)CC(C)(C)CN1C(=O)c2cccc3cc(N)cc(c23)C1=O	22.6 µM	> 100 µM	–	–
CC(C)(CN1C(=O)c2cccc3cccc(c23)C1=O)C[N+](C)(C)CCCCCC[N+](C)(C)CC(C)(C)CN1C(=O)c2cccc3cccc(c23)C1=O	0.8 µM	> 100 µM	–	–
CC(C)(CN1C(=O)c2cccc3c([N+](=O)[O-])ccc(c23)C1=O)C[N+](C)(C)CCCCCC[N+](C)(C)CC(C)(C)CN1C(=O)c2cccc3c([N+](=O)[O-])ccc(c23)C1=O	3.48 µM	> 100 µM	–	–
CC(C)(CN1C(=O)c2cccc3cc([N+](=O)[O-])cc(c23)C1=O)C[N+](C)(C)CCCCCC[N+](C)(C)CC(C)(C)CN1C(=O)c2cccc3cc([N+](=O)[O-])cc(c23)C1=O	0.66 µM	> 100 µM	–	Active
CCC[N+](C)(C)CC(C)(C)CN1C(=O)c2cccc3cccc(c23)C1=O	9.81 µM	> 100 µM	8.11 µM	–
C[N+](C)(C)CCCCCCCCCCCC[N+](C)(C)C	0.395 µM	> 100 µM	–	–
C[N+](C)(C)CCCCCCCCCC[N+](C)(C)C [DECAMETHONIUM BROMIDE]	0.911 µM	> 100 µM	–	–
CC(C)(CN1C(=O)c2cccc3cccc(c23)C1=O)C[N+](C)(C)CCCCCCBr	0.43 µM	> 100 µM	0.89 µM	–
CN(C)CCCN1C(=O)c2cccc3cccc(c23)C1=O	> 100 µM	> 100 µM	–	–

Second part, led by results:

IC50 [1]	SMILES	IC50 [2]	IC50 [3]	Activity [4]
> 100 µM	C[N+](C)(CCCCC[N+](C)(C)CCCN1C(=O)c2cccc3cccc(c23)C1=O)CCCN1C(=O)c2cccc3cccc(c23)C1=O	> 100 µM	–	–
0.219 µM	C[N+](C)(CCCCCCCCCCCC[N+](C)(C)CCCN1C(=O)c2cccc3cccc(c23)C1=O)CCCN1C(=O)c2cccc3cccc(c23)C1=O	> 100 µM	–	–
0.51 µM	C[N+](C)(CCCCCCC[N+](C)(C)CCCN1C(=O)c2cccc3cccc(c23)C1=O)CCCN1C(=O)c2cccc3cccc(c23)C1=O	> 100 µM	–	–
0.4 µM	CC(C)(CN1C(=O)c2cccc3cccc(c23)C1=O)C[N+](C)(C)CCCCCC[N+](C)(C)CCCN1C(=O)c2cccc3cccc(c23)C1=O	> 100 µM	–	Active
> 100 µM	C[N+](C)(CCCN1C(=O)c2cccc3cccc(c23)C1=O)CCC[N+](C)(C)CCCN1C(=O)c2cccc3cccc(c23)C1=O	> 100 µM	–	–
0.064 µM	C[N+](C)(CCCCCCCC[N+](C)(C)CCCN1C(=O)c2cccc3cccc(c23)C1=O)CCCN1C(=O)c2cccc3cccc(c23)C1=O	> 100 µM	–	–
> 100 µM	C[N+](C)(CCCC[N+](C)(C)CCCN1C(=O)c2cccc3cccc(c23)C1=O)CCCN1C(=O)c2cccc3cccc(c23)C1=O	> 100 µM	–	–
0.145 µM	C[N+](C)(CCCCCCCCCC[N+](C)(C)CCCN1C(=O)c2cccc3cccc(c23)C1=O)CCCN1C(=O)c2cccc3cccc(c23)C1=O	> 100 µM	–	–
7.99 µM	C[N+](C)(CCCCCC[N+](C)(C)CCCN1C(=O)c2cccc3cccc(c23)C1=O)CCCN1C(=O)c2cccc3cccc(c23)C1=O	> 100 µM	–	–
0.06 µM	C[N+](C)(CCCCCCCCC[N+](C)(C)CCCN1C(=O)c2cccc3cccc(c23)C1=O)CCCN1C(=O)c2cccc3cccc(c23)C1=O	> 100 µM	–	–
0.17 µM	C[N+](C)(CCCCCCCCCCC[N+](C)(C)CCCN1C(=O)c2cccc3cccc(c23)C1=O)CCCN1C(=O)c2cccc3cccc(c23)C1=O	> 100 µM	–	–
